The nature of test [1]: inhibitors of TNFa-induced NFkB p65 translocation, primary screen, imaging, HUVEC, MLSMR starter and 10KST1 sets (AID 438;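 active means inhibition above 20% together with a positive visual image hit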;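 further: compound added about 3h40 before a 20 min TNFalpha stimulation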;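 on inhibition: signal is the nuclear over cytoplasmic p65 intensity ratio per well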). Particulars: HUVEC TNFa-induced p65 nuclear translocation; cell count: measured here: nuclei count (cytotoxicity indicator), at 2.08 µM; inhibition: at 2 µM, stronger effect = higher value, 0% TNFa-plus-vehicle, 100% no-TNFa wells.
A short description of test [2]: reduction of polyQ htt aggregates in cells – imaging, exon1htt(103Q)mCFP cells, high-content imaging, primary screen (AID 483).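 Further: compound exposure lasted 3 days before fixation.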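 On nuclei count: percent of the per-plate median nuclei count of sample wells.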 As to conditions: exon1htt(103Q)mCFP cell line, aggregate imaging, at 2 µM; inhibition of aggregation: stronger effect = higher value; nuclei count: measured here: cell count, toxicity.
Test [3] can be described thus: endothelial E-selectin expression blockers – imaging, HUVEC, immunofluorescence, MLSMR starter and 10KST1 sets, primary screen (AID 487;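 active means visually confirmed hit in the image check and inhibition above 20%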;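 on inhibition: signal is fraction of cell area covered by stained E-selectin grains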;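 on nuclei count: 100% = median nuclei count of all wells on the same plate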). As to conditions: HUVEC TNFalpha-induced E-selectin immunofluorescence imaging, at 2 µM; inhibition: stronger effect = higher value; nuclei count: measured here: cell number, toxicity.
Test [4] has as its target Voltage-gated potassium channel subunit beta-2 (Rattus norvegicus) (UniProt P62483). As to the kind of experiment: inhibitors of rat Kvbeta2 reductase activity – biochemical, NADPH fluorescence, primary screen (AID 622;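 active means fluorescence slope higher than the sample average by over 3 SD, cut at about -0.22 in these data, passing the limit was not always enough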;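 further: slope of raw intensity against log time taken from 70 to 1610 s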). As to conditions: recombinant KvBeta, 4-cyanobenzaldehyde reduction, at 10 µM, stronger effect = higher value.
Test [5] has the same target. As to the kind of experiment: enhancers of rat Kvbeta2 NADPH turnover – biochemical, NADPH fluorescence, primary screen (AID 623;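 active means NADPH fluorescence slope more negative than the mean of all samples by about 3 SD, 99.7% confidence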;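 further: fluorescence intensity change per second fitted from 20 to 320 s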). Particulars: Recombinant KvBeta, NADPH fluorescence decrease slope, 10 min; at 10 µM; stronger effect = lower value.
Test [6] addresses Muscarinic acetylcholine receptor M4 (Homo sapiens) (UniProt P08173). As to the kind of experiment: M4-linked GIRK flux change, two-sided – cell-based, HEK293 M4/GIRK, thallium flux, BTC-AM, M4 allosteric agonist project, primary screen (AID 625;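 active means fluorescence slope after compound addition differing from the mean of all tested samples at 99.7% confidence, mostly higher but some lower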;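 further: thallium influx through GIRK channels coupled to M4 in HEK293 cells with BTC-AM dye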). Particulars: at 10 µM, actives lie on both sides. The method, boiled down: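 Assay system: HEK293 cells with M4 receptor and GIRK channels / Controls: carbachol and DMSO controls / Schedule: 1 h dye loading, 2 min kinetic read / Technique: kinetic fluorescence with BTC-AM dye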

A short description of test [7]: blockers of RIG-like receptor reporter activation – cell-based, Sendai virus stimulus, luciferase, 10K MLSCN set, TLR/RLR signaling modifier project, primary screen (AID 602276;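 active means inhibition at or above 50% at 10 µM; inactive means inhibition below 50%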;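 further: firefly luciferase from ISG56 promoter only with Renilla not read in this screen; 0% = Sendai virus plus DMSO and 100% = medium plus DMSO without virus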). As to conditions: HEK293 RL24 IRF3 luciferase reporter, at 10 µM, stronger effect = higher value. Background: In a reporter assay the amount or activity of a reporter protein is the signal.
Test [8] in a line: TLR3 IRF3 reporter activation blockers – cell-based, poly I:C stimulus, luciferase, 10K MLSCN set, primary screen (AID 602277;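 active means inhibition of the reporter signal at or above 50%; inactive means inhibition below 50%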). Particulars: HEK293-TLR3 RL24 IRF3 luciferase reporter, at 10 µM, stronger effect = higher value.

We go through 14 compounds from PubChem BioAssay.

Calls of active or inactive are those of the source.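 How the source made its calls, unless noted: active means visual image review flags a hit and inhibition of aggregation exceeds 20%; inconclusive means visual hit but inhibition at or below 20%; inactive means no hit on visual image review.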

Muscarinic acetylcholine receptor M4 (Homo sapiens), sequence (P08173 whole entry, looked up): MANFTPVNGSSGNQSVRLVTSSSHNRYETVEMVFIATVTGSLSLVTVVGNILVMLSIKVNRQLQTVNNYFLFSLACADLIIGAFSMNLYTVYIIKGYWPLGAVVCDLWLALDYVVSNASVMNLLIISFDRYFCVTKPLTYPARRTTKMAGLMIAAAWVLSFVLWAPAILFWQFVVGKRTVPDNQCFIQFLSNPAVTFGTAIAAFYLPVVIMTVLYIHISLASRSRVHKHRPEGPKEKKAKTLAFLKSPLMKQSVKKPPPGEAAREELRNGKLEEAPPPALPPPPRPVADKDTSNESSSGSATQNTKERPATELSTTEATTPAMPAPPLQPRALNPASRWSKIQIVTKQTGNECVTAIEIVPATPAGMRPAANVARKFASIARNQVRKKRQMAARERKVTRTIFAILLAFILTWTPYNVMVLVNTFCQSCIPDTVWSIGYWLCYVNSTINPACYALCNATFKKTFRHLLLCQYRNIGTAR
Voltage-gated potassium channel subunit beta-2 (Rattus norvegicus), sequence (P62483 whole entry, looked up): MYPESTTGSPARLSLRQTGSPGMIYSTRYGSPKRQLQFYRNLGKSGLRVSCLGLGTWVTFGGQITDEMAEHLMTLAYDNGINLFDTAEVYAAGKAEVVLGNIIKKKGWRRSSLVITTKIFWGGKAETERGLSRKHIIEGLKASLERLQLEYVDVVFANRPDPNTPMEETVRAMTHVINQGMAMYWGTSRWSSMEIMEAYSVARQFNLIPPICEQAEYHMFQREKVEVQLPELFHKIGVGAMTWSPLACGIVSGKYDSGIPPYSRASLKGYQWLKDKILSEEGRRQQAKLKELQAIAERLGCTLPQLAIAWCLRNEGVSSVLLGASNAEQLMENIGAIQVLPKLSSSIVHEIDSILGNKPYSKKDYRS

One may read the inhibition as the change of the read-out against control, counted positive when it falls. Consider `Cn1ccnc1C(O)c1ccco1` (centres undefined), for which, in test [1], the cell count stood at 722. The inhibition in test [1] was 3.3% (inactive); in test [3], -146% (inactive); in test [7], 15.2% (inactive); in test [8], 13.2% (inactive). Also, the inhibition of aggregation in test [2] was -15.7% (inactive). The nuclei count was found to be 97.2% in test [2] and 129% in test [3]. Besides, the fluorescence slope in test [4] was -0.422 (inactive); in test [6], 0.00477 (inactive). For the same compound, the NADPH fluorescence slope in test [5] was 2.5e-05 (inactive).
Turning to `O=C(Cn1nnc2c(cnn2-c2ccc(F)cc2)c1=O)c1ccccc1F`, the cell count in test [1] is 438. Besides, the inhibition in test [1] was 5.1% (inactive); in test [3], -86.3% (inactive); in test [7], 11.8% (inactive); in test [8], 10.7% (inactive). Moreover, the inhibition of aggregation in test [2] is -13.6% (inactive). Besides, the nuclei count in test [2] stood at 104%; in test [3] it was 118%. Further, the fluorescence slope in test [4] was -0.553 (inactive); in test [6] it was 0.00571 (inactive). The NADPH fluorescence slope in test [5] was -4.4e-05 (inactive).
As to `COC(=O)c1cc(NC(=O)C2CC=CCC2C(=O)O)cc(C(=O)OC)c1` (centres undefined), in test [1], the cell count stood at 800. Moreover, the inhibition was -6.9% (inactive) in test [1], 5.2% (inactive) in test [3], 9.55% (inactive) in test [7] and 7.94% (inactive) in test [8]. Further, the inhibition of aggregation in test [2] is -7.4% (inactive). The values for the nuclei count in test [2] and in test [3] were 108% and 97.7%, respectively. Besides, the fluorescence slope was -0.536 (inactive) in test [4] and 0.00439 (inactive) in test [6]. In addition, the NADPH fluorescence slope in test [5] is -4.3e-05 (inactive).
Consider `CCNc1nc(NC(C)C)nc(N(C#N)CCOc2ccc(Cl)cc2Cl)n1`, for which, in test [1], the cell count amounted to 603. Further, the inhibition in test [1] was -8.6% (inactive); in test [3] it was -123% (inactive); in test [7] it was 15.5% (inactive); in test [8] it was -2.09% (inactive). Also, the inhibition of aggregation in test [2] was 20.7% (inactive). The nuclei count in test [2] is 98.5%; in test [3], 96.3%. Further, the values for the fluorescence slope in test [4] and in test [6] were -0.446 (inactive) and 0.00644 (inactive), respectively. For the same compound, in test [5], the NADPH fluorescence slope is -3.7e-05 (inactive).
Regarding `Oc1ccc(-c2onc(C(F)(F)F)c2-c2cscn2)c(O)c1`, the cell count in test [1] was 363. The inhibition is -0.5% (inactive) in test [1], -85.6% (inactive) in test [3], 14.9% (inactive) in test [7] and -12.3% (inactive) in test [8]. For the same compound, the inhibition of aggregation in test [2] is -7% (inactive). For the same compound, the nuclei count was found to be 92.7% in test [2] and 116% in test [3]. The results for the fluorescence slope in test [4] and in test [6] were -0.573 (inactive) and 0.00657 (inactive), respectively. Also, in test [5], the NADPH fluorescence slope was -5.1e-05 (inactive).
With `CN(c1cccc(NS(=O)(=O)c2cccs2)c1)S(C)(=O)=O`, the cell count in test [1] was determined as 427. For the same compound, the inhibition in test [1] is 2.4% (inactive); in test [3], -5% (inactive); in test [7], 21.9% (inactive); in test [8] it was 15.4% (inactive). In test [2], the inhibition of aggregation is -15.2% (inactive). Moreover, the nuclei count in test [2] turned out to be 110%; in test [3], 109%. Besides, the fluorescence slope in test [4] is -0.446 (inactive); in test [6] it was 0.00491 (inactive). In addition, the NADPH fluorescence slope in test [5] is -2.2e-06 (inactive).
Regarding `N#Cc1c(N)n(CCNC(=O)c2cccs2)c2nc3ccccc3nc12`, the cell count in test [1] came out at 578. Also, the inhibition was 10.7% (inactive) in test [1], 29.4% (inactive) in test [3], 9.96% (inactive) in test [7] and -10% (inactive) in test [8]. In test [2], the inhibition of aggregation is 17.7% (inactive). Also, the nuclei count in test [2] was 99.9%; in test [3] it was 105%. For the same compound, the fluorescence slope in test [4] is -0.0517 (inactive); in test [6], 0.00574 (inactive). The NADPH fluorescence slope in test [5] is -2.6e-05 (inactive).
`CN1C(=O)C2(NCCc3c2[nH]c2ccccc32)c2ccccc21` (centres undefined): the cell count in test [1] came out at 583. For the same compound, the inhibition is 0.7% (inactive) in test [1], -4.8% (inactive) in test [3], 20% (inactive) in test [7] and 34.7% (inactive) in test [8]. Further, in test [2], the inhibition of aggregation was -4.1% (inactive). Besides, the nuclei count in test [2] was found to be 99.3%; in test [3] it was 90.7%. Further, the fluorescence slope is -0.482 (inactive) in test [4] and 0.00214 (inactive) in test [6]. Further, the NADPH fluorescence slope in test [5] was -0.000314 (inactive).
Take `Cc1ccc(C)c(N2CCN(C(=O)C3CCN(S(=O)(=O)c4c(C)noc4C)CC3)CC2)c1`: the cell count in test [1] was 448. Besides, the inhibition in test [1] is -10.8% (inactive); in test [3] it was -17.6% (inactive); in test [7] it was 11.3% (inactive); in test [8], -1.19% (inactive). Besides, the inhibition of aggregation in test [2] was 30.5% (inactive). Moreover, the figures for the nuclei count in test [2] and in test [3] were 77% and 99.8%, respectively. Further, the fluorescence slope in test [4] is -0.474 (inactive); in test [6] it was 0.00554 (inactive). Also, the NADPH fluorescence slope in test [5] is -8.1e-06 (inactive).
Regarding `O=C(N1CCCCCC1)N1CCN(S(=O)(=O)N2CCCCC2)CC1`, the cell count in test [1] stood at 323. Further, the inhibition in test [1] is -2.2% (inactive); in test [3], -33.5% (inactive); in test [7], 24% (inactive); in test [8], 12.9% (inactive). Moreover, the inhibition of aggregation in test [2] is 9.2% (inactive). Moreover, the nuclei count was 106% in test [2] and 126% in test [3]. Further, the fluorescence slope in test [4] is -0.579 (inactive); in test [6], 0.00553 (inactive). The NADPH fluorescence slope in test [5] was -4.8e-05 (inactive).
Regarding `COc1ccc(-c2noc(CN3CCC(Cc4ccccc4)CC3)n2)cc1`, the cell count in test [1] was 322. The inhibition in test [1] was -0.7% (inactive); in test [3] it was -98.5% (inactive); in test [7], -7.04% (inactive); in test [8], -6.07% (inactive). In addition, the inhibition of aggregation in test [2] is -24.1% (inactive). For the same compound, the nuclei count in test [2] turned out to be 104%; in test [3], 123%. In addition, the fluorescence slope in test [4] is -0.553 (inactive); in test [6], 0.00696 (inactive). In addition, the NADPH fluorescence slope in test [5] was 6.3e-06 (inactive).
`N#C/C(C(=O)N1CCOCC1)=C1/SC=C(c2ccccc2)N1c1ccccc1`: in test [1], the cell count worked out at 327. Also, the inhibition in test [1] is -5.5% (inactive); in test [3], -118% (inactive); in test [7], 12.4% (inactive); in test [8] it was 26.4% (inactive). Besides, the inhibition of aggregation in test [2] is 13.8% (inactive). The nuclei count amounted to 96.2% in test [2] and 118% in test [3]. Further, the fluorescence slope is -0.277 (inactive) in test [4] and 0.00553 (inactive) in test [6]. Further, in test [5], the NADPH fluorescence slope was -3e-05 (inactive).
Turning to `CCN(CC)C(=O)C1=C(C)NC(=O)NC1c1c(F)cccc1Cl` (centres undefined), the cell count in test [1] was found to be 410. The inhibition in test [1] is -7.5% (inactive); in test [3], -73.9% (inactive); in test [7], 7.67% (inactive); in test [8] it was 10.6% (inactive). Moreover, the inhibition of aggregation in test [2] is -3.7% (inactive). For the same compound, the nuclei count was found to be 116% in test [2] and 122% in test [3]. The fluorescence slope is -0.521 (inactive) in test [4] and 0.00392 (inactive) in test [6]. Further, the NADPH fluorescence slope in test [5] was -0.000194 (inactive).
Consider `COc1ccc(Cc2nnc3n2N=C(c2cc4ccccc4o2)CS3)cc1OC`, for which the cell count in test [1] was 378. Moreover, the inhibition in test [1] is -16.3% (inactive); in test [3], 38.3% (inactive); in test [7], 11.3% (inactive); in test [8] it was 26% (inactive). Moreover, the inhibition of aggregation in test [2] was 40.2% (active). Further, the values for the nuclei count in test [2] and in test [3] were 43.3% and 51.6%, respectively. Further, the fluorescence slope in test [4] was -0.346 (inactive); in test [6], 0.00468 (inactive). For the same compound, the NADPH fluorescence slope in test [5] was -7.6e-05 (inactive).
